Source: PubChem (Johns Hopkins Ion Channel Center)
KCNQ1 inh: human KCNQ1 channel inhibition; P51787; CHO-K1 KCNQ1, FluxOR thallium flux fluorescence; active compounds read high; B-score at 10 µM; actives 1.3% (n = 310,000); AID 2642;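 active = compounds whose thallium flux B-score, printed positive for inhibition, exceeds three library SD while starting fluorescence stays within three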;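 note: channel opened by potassium depolarization with thallium stimulus after 20 min compound exposure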
Kir21 inh: Kir2.1 (mouse) channel inhibition; HEK293-Kir2.1, FluxOR thallium flux fluorescence; active compounds read low; B-score at 10 µM; P35561; AID 1672; actives 0.85% (n = 310,000);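 active = fluorescence ratio B-score at or below minus 3 SD of library scores, with starting-brightness B-score within 2 SD, cut at about -4.2 in these data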;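 note: channel flux triggered by added potassium and thallium sulfate stimulus; B-score of peak minus minimum fluorescence over baseline after thallium stimulus; more negative B-score means stronger Kir2.1 block with less thallium influx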
KCNQ1 act: human KCNQ1 channel potentiation or activation. P51787. CHO-K1 KCNQ1, thallium flux FluxOR fluorescence; active compounds read high. B-score at 10 µM. actives 0.35% (n = 310,000);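 active = fluorescence ratio B-score, a plate-corrected score, at least three library SD, with initial intensity B-score within 5 SD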
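Schedule – 37 °C overnight plating, 90-min dark dye load, 20-min compound pretreatment · System – stable KCNQ1 CHO-K1 line · Probe or stimulus – thallium- and potassium-containing depolarizing buffer · Measured by – kinetic FluxOR fluorescence, 10 s baseline plus 110 s post-stimulus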
KCNK9 inh: human KCNK9 channel inhibition | AID 488922 | Q9NPC2 | HEK293 KCNK9, FluxOR thallium flux fluorescence; active compounds read low | B-score at 10 µM | actives 1.2% (n = 310,000);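 active = ratio B-score over 3 SD below the library mean, with starting fluorescence within 5 SD of its mean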;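 note: negative B-score means less thallium flux so channel inhibition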
KCNK3 inh: human KCNK3 channel inhibition, primary screen; O14649; actives 0.84% (n = 340,000); CHO-KCNK3 thallium flux, FluxOR fluorescence; active compounds read low; B-score at 10 µM;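 active = B-score under library mean minus 4 SD, starting fluorescence ratio at most library mean plus 5 SD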;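 note: more negative B-score means stronger inhibition of thallium flux through KCNK3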
hERG rescue: hERG (human) protection from proarrhythmic block. CHO-hERG, FluxOR thallium flux, dofetilide IC70 present. actives 0.51% (n = 310,000). activation (rescue from dofetilide block), less the hit threshold, % at 10 µM;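 active = activation above the mean of controls blocked by dofetilide plus 5 SD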;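 note: thallium influx through hERG after potassium depolarization seen as dye fluorescence rise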
Target sequence (Q12809 whole entry, looked up): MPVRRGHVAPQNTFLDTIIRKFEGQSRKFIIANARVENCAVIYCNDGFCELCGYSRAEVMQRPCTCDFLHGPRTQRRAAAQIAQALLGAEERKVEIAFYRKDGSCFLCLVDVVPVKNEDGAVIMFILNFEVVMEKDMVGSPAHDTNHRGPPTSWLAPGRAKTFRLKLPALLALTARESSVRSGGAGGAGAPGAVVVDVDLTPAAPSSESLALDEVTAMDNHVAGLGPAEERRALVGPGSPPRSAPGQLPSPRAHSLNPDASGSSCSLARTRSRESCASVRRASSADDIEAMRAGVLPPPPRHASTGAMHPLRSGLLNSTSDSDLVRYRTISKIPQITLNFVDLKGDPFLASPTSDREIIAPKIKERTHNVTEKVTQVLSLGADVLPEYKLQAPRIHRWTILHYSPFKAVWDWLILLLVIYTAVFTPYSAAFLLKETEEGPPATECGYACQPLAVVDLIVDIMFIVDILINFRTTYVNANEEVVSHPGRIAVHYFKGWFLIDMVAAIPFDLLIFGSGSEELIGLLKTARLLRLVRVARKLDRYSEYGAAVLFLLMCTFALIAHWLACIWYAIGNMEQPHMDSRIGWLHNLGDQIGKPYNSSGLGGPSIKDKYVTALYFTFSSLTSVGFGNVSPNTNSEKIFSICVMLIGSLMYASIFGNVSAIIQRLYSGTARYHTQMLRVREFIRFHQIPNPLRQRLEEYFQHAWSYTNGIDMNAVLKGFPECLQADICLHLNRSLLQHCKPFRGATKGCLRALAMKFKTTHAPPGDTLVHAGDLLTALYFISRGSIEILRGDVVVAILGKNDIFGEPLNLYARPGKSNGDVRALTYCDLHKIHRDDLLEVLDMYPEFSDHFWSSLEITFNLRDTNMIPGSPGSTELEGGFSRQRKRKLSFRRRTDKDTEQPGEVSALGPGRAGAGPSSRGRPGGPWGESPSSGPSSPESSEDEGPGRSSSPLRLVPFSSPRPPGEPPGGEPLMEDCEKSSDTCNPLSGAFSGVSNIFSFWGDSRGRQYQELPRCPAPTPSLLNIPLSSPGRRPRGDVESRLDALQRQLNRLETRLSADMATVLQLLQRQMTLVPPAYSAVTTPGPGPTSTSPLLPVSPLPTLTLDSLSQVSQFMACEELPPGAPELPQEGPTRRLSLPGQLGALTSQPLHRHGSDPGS
KCNK9 block conf: confirmation of human KCNK9 potassium channel inhibitors. shares compounds with KCNK9 inh. HEK293 KCNK9 cells, FluxOR thallium flux fluorescence. inhibition, % at 10 µM. actives 43% (n = 4,900). AID 492992;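 active = thallium signal inhibited by more than 5 SD of the compound-free buffer control wells, on both duplicate plates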;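 note: 0% = assay buffer control wells without compound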
Kir21 sel: tests whether KCNK9 modulators also affect mouse Kir2.1; shares compounds with KCNK9 inh; Kir2.1 cells, FluxOR thallium flux fluorescence; actives 4% (n = 4,900); AID 492993; inhibition, % at 10 µM;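 active = thallium signal drop more than 5 SD beyond the mean of the no-compound control wells, seen in both duplicate plates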;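 note: signal is fluorescence rise after thallium addition divided by baseline fluorescence; plate controls were assay buffer only for no effect and full block by chlorpromazine control for full effect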
HEK293 Tl ctr: second check of KCNK9 modulator effects in non-induced HEK293 cells. shares compounds with KCNK9 inh. FluxOR thallium flux. inhibition, % at 10 µM. actives 40% (n = 4,900). AID 492997;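 active = thallium signal drop beyond 5 SD of the untreated control mean, on both duplicate plates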;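 note: plate controls were buffer only IC0 wells for no effect and SID17386958 at its maximal inhibitory level for full effect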
* hit, by the source's call; i = inactive; / = not tested or not shown. Rows were chosen to be rich in hits. Some 3.7% of all compounds tested hit in one or more screens of this group.

SMILES	KCNQ1 inh	Kir21 inh	KCNQ1 act	KCNK9 inh	KCNK3 inh	hERG rescue	KCNK9 block conf	Kir21 sel	HEK293 Tl ctr
CCC1(C(=O)NC(=Nc2ccccc2)Nc2ccccc2)CCOC1=O (stereo not given)	/	/	/	/	i	/	/	/	/
O=C(c1ccccc1)c1nc2ccccc2n(CCCn2c(=O)c(C(=O)c3ccccc3)nc3ccccc32)c1=O	i	-0.46	i	i	i	-3	i	i	i
O=C(CN1C(=O)NC2(CCCCCC2)C1=O)N1CCCCC1	/	/	/	/	i	/	/	/	/
Cc1cc(Br)ccc1-n1[nH]c(C)c(C=Nc2cccc3nsnc23)c1=O	i	-1.2	i	i	i	-6	i	i	i
COc1cccc(C(=O)O[C@H]2[C@H](C)NS(=O)(=O)[C@H]3C[C@@H]4C=C[C@]23O4)c1	/	/	/	/	i	/	/	/	/
COc1ccccc1CNC(=O)c1ccc2nc(N3CCOCC3)sc2c1	i	1	i	i	i	-9	/	/	/
COc1cc(CNCCN2CCOCC2)ccc1OCc1ccc(Cl)cc1	i	0.39	i	i	i	-9	/	/	/
COC(=O)C1=C(C)NC(=S)NC1c1ccc(OCC(=O)N2CCCCC2)c(OC)c1 (stereo not given)	i	0.92	i	i	i	-15	/	/	/
CCCc1cc(=O)[nH]c(SCC(=O)Nc2ccc(Cl)c(S(=O)(=O)N3CCOCC3)c2)n1	/	/	/	/	i	/	/	/	/
Nc1c(C(=O)N/N=C/c2cccnc2)oc2nc(-c3ccccc3)cc(-c3ccco3)c12	6*	1.2	i	-11*	i	-14	i	i	31%*
Cc1ccc(C)c(C(=O)COC(=O)C2CCN(c3ccc(C(F)(F)F)cn3)CC2)c1	i	1.5	i	i	i	-11	i	i	i
O=C1c2[nH]nc(-c3ccccc3O)c2C(c2cccc(Cl)c2)N1Cc1ccco1 (stereo not given)	i	1.9	i	i	i	-17	/	/	/
COc1ccccc1CNC(=O)COC(=O)CSc1ccc(Cl)cc1	i	0.18	i	i	i	-7	/	/	/
N#Cc1c(SCc2ccc(Cl)cc2)sc(C(=O)c2ccccc2)c1N	i	1.8	i	-11*	i	-6	26%*	i	34%*
O=C(O)Cc1cn(Cc2cccc(Cl)c2)c2ccccc12	i	-0.29	i	i	i	-9	/	/	/
Cc1ccc(-c2noc(CSc3nnc(Cc4ccccc4)n3-c3ccc(Cl)cc3)n2)cc1	i	-1.3	i	i	i	-10	i	i	31%*
CN1N=C(c2ccc(Cl)cc2)CC(c2ccc(Cl)cc2)C1=O (stereo not given)	i	1.5	i	-11*	i	-7	38%*	i	40%*
CCOC(=O)C1CCN(CCCSc2ccc(Cl)cc2)CC1	i	-4.2*	i	i	i	-5	i	i	i
NCC(c1ccccc1Cl)c1c[nH]c2ccccc12 (stereo not given)	i	-0.73	i	i	i	-5	/	/	/
COC(=O)[C@@H](CC(C)C)NS(=O)(=O)N(Cc1ccccc1)[C@@H](CC(C)C)C(=O)OC	/	/	/	/	i	/	/	/	/
CN(C(=O)COc1ccc(Cl)cc1Cl)c1nnc(C23CC4CC(CC(C4)C2)C3)s1	i	0.43	i	i	i	-7	i	i	i
CCN(Cc1ccccc1)C(=O)C(=O)c1cn(CC(=O)N2CCCC2)c2ccccc12	i	-1.5	i	i	i	-6	/	/	/
Cc1ccc(S(=O)(=O)N2CCC[C@H]2C(=O)OCc2cc(=O)oc3cc(C)ccc23)cc1	/	/	/	/	i	/	/	/	/
CC(C)(C)c1ccc(C(=O)NC(=O)CSc2n[nH]c(N)n2)cc1	/	/	/	/	i	/	/	/	/
CC(Sc1nc2ccccc2c(=O)n1C)C(=O)Nc1ccc2c(c1)OCCO2 (stereo not given)	/	/	/	/	i	/	/	/	/
SMILES	KCNQ1 inh	Kir21 inh	KCNQ1 act	KCNK9 inh	KCNK3 inh	hERG rescue	KCNK9 block conf	Kir21 sel	HEK293 Tl ctr
COCCCNC(=O)c1cc(S(=O)(=O)N2CCOCC2)ccc1SCc1cccc(OC)c1OC	i	-0.58	i	i	i	-14	/	/	/
COc1ccc(Cl)cc1NC(=O)CN(C)C(C)C(=O)NC(=O)NC1CCCCC1 (stereo not given)	i	0.94	i	i	i	-16	i	i	i
Cc1cc(C2N=C(N)Nc3nc4ccccc4n32)c(C)n1-c1ccccc1Cl (stereo not given)	i	-0.19	i	-8.7*	i	-11	52%*	i	39%*
Cc1cccc(-n2c(SCC(N)=O)nc3c(c2=O)C2(CCCC2)Cc2ccccc2-3)c1	i	1.7	i	-9*	i	-6	53%*	i	35%*
N#CC1(NC(=O)CSc2n[nH]c(-c3ccccc3)n2)CCCCC1	i	-0.28	i	i	i	-6	/	/	/
Cc1cccc(OCC(=O)N(Cc2nnc(-c3ccccc3Cl)o2)C2CC2)c1	/	/	/	/	i	/	/	/	/
Cc1cccc(-c2cnn(-c3ccccc3)c2N)c1	i	1.4	i	i	i	-5	/	/	/
CCC1(CC)NC(=O)N(CC(=O)Nc2ccc(C)cc2C)C1=O	/	/	/	/	i	/	/	/	/
O=C(NCCCN1CCOCC1)c1ccc2c(c1)N(Cc1cccc(Cl)c1)C(=O)CS2	i	-1.6	i	i	i	-11	/	/	/
Oc1ccc(Cl)cc1Cc1cc(Cl)ccc1O	i	-6*	i	-14*	i	-37	58%*	i	35%*
COc1ccc(CC2(CO)CCN(C/C=C/c3ccccc3OC)CC2)cc1	i	-0.02	i	i	i	-14	/	/	/
Clc1ccc(OCCCN2CCc3ccccc3C2)c(Br)c1	i	-0.06	i	i	i	-18	/	/	/
Cc1cc(C)cc(C(=O)Nc2ccc(NC(=O)c3cccs3)cc2)c1	i	-1.2	i	i	i	-7	/	/	/
COc1cc(C)c(/C=C(\C#N)C(=O)Nc2cccc(C)c2)cc1C(C)C	i	-1.2	i	i	i	-4	i	i	i
CCC(CC)C(=O)Nc1nc(-c2ccc3c(c2)CCN3C(=O)C2CC2)c(C)s1	i	-1.9	i	i	i	-8	/	/	/
